Test results published in ChEMBL document CHEMBL1933038 (Bioorg Med Chem Lett, 2012).

Experiments:
Histamine H4 receptor [1] = molecular target: T1, Histamine H4 receptor (Homo sapiens, UniProt Q9H3N8); assay: Displacement of [3H]histamine from human H4 receptor expressed in HEK cell membranes; set-up: species or system HEK293
Histamine H4 receptor [2] = molecular target: T2, Histamine H4 receptor (Mus musculus, UniProt Q91ZY2); assay: Displacement of [3H]histamine from mouse H4R
T2 sequence (Q91ZY2 whole entry): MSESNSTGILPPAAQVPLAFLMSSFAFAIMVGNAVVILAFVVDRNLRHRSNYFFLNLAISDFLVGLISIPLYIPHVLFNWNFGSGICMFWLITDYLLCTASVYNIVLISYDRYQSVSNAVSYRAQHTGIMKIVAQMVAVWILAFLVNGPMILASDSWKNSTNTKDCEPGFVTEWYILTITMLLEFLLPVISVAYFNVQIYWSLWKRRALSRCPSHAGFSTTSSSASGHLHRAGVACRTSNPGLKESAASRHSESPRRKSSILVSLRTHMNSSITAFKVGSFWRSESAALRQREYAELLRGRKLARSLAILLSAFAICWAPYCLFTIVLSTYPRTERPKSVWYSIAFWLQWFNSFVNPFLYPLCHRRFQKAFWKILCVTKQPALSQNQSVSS

[3] = Metabolic stability in human liver microsomes assessed as compound remaining after 60 mins; type: ADME, Microsome; details: read-out: Stability
Method in brief: (§1)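 Liver microsomes (human, mouse or rat) incubated with compound for 60 min. Read-out is percentage of parent compound remaining; assay carried out by a contract laboratory.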

[4] = Metabolic stability in mouse liver microsomes assessed as compound remaining after 60 mins; type: ADME, Microsome; details: read-out: Stability; method in brief: as §1
[5] = Metabolic stability in rat liver microsomes assessed as compound remaining after 60 mins; type: ADME, Microsome; details: read-out: Stability; method in brief: as §1
[6] = Oral bioavailability in mouse; type: ADME, organism-based; details: in vivo
[7] = Half life in mouse; type: ADME, organism-based; details: in vivo
Histamine H1 receptor [8] = molecular target: Histamine H1 receptor (Homo sapiens, UniProt P35367); assay: Displacement of [3H]histamine from human H1 receptor expressed in HEK cell membranes; set-up: species or system HEK293
Histamine H4 receptor [9] = molecular target: T1, Histamine H4 receptor; assay: Antagonist activity at human H4 receptor expressed in HEK293T cells assessed as inhibition of histamine-induced [35S]GTPgammaS binding; type: functional, cell-based, HEK-293T
Histamine H1 receptor [10] = molecular target: Histamine H1 receptor (Rattus norvegicus, UniProt P31390); assay: Displacement of [3H]histamine from rat H1R
Histamine H3 receptor [11] = molecular target: Histamine H3 receptor (Rattus norvegicus, UniProt Q9QYN8); assay: Displacement of [3H]histamine from rat H3R
Histamine H4 receptor [12] = molecular target: Histamine H4 receptor (Rattus norvegicus, UniProt Q91ZY1); assay: Displacement of [3H]histamine from rat H4R
Histamine H3 receptor [13] = molecular target: Histamine H3 receptor (Mus musculus, UniProt P58406); assay: Displacement of [3H]histamine from mouse H3R
Histamine H4 receptor [14] = molecular target: T1, Histamine H4 receptor
Histamine H3 receptor [15] = molecular target: Histamine H3 receptor (Homo sapiens, UniProt Q9Y5N1); assay: Displacement of [3H]histamine from human H3 receptor expressed in HEK cell membranes; set-up: species or system HEK293
[16] = molecular target: Histamine H2 receptor (Homo sapiens) (UniProt P25021); assay: Displacement of cimetidine from H2 receptor at 10 uM
Method in brief: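 Single test concentration of 10 μM, run in duplicate. Result given as percentage displacement of cimetidine binding at the H2 receptor; assay carried out by a contract laboratory.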

Chain of Histamine H1 receptor (Homo sapiens, UniProt P35367) (P35367 whole entry): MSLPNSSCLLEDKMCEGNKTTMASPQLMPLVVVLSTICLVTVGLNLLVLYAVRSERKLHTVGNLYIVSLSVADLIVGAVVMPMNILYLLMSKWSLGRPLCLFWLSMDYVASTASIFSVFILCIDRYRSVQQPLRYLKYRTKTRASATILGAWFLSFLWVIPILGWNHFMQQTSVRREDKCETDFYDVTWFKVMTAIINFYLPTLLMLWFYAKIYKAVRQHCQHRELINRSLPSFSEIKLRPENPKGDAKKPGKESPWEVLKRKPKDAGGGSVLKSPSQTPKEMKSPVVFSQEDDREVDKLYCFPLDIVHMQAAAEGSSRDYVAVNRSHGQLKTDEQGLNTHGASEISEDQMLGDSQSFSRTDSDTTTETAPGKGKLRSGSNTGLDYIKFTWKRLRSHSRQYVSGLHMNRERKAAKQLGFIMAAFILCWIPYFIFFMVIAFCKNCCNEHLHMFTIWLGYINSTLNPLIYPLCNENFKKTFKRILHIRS
Chain of Histamine H3 receptor (Homo sapiens, UniProt Q9Y5N1) (Q9Y5N1 whole entry): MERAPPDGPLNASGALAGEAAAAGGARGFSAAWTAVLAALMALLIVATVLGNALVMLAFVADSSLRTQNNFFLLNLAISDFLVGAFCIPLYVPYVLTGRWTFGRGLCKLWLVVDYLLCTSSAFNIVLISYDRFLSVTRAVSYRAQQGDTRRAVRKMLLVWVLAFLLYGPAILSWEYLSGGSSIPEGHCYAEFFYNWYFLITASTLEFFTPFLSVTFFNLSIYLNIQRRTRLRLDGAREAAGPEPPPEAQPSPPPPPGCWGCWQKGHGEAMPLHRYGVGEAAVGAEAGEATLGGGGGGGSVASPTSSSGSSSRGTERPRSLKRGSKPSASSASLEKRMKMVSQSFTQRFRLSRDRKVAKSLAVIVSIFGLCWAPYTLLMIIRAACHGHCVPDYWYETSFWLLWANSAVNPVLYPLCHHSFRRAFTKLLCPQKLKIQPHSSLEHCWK
Chain of Histamine H2 receptor (Homo sapiens) (P25021 whole entry): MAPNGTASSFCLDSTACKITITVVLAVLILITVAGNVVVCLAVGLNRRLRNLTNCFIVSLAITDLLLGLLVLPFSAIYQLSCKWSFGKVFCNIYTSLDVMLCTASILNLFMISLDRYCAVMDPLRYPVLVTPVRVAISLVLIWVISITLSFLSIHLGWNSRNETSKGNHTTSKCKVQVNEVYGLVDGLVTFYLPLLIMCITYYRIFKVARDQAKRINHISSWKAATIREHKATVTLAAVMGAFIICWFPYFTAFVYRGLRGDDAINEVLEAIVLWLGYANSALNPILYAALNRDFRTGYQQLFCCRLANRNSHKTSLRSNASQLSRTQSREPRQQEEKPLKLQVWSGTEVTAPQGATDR
Chain of Histamine H4 receptor (Rattus norvegicus, UniProt Q91ZY1) (Q91ZY1 whole entry): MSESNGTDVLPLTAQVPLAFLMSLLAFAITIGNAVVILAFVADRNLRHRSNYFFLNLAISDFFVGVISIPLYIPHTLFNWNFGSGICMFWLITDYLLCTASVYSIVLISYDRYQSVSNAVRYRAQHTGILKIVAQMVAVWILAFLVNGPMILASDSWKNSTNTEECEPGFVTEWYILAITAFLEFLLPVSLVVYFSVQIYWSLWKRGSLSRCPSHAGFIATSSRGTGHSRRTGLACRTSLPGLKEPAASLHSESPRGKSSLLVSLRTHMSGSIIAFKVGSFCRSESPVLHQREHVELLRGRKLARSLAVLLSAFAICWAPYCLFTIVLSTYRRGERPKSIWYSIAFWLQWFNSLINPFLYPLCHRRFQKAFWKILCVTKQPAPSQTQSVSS
Chain of Histamine H3 receptor (Rattus norvegicus, UniProt Q9QYN8) (Q9QYN8 whole entry): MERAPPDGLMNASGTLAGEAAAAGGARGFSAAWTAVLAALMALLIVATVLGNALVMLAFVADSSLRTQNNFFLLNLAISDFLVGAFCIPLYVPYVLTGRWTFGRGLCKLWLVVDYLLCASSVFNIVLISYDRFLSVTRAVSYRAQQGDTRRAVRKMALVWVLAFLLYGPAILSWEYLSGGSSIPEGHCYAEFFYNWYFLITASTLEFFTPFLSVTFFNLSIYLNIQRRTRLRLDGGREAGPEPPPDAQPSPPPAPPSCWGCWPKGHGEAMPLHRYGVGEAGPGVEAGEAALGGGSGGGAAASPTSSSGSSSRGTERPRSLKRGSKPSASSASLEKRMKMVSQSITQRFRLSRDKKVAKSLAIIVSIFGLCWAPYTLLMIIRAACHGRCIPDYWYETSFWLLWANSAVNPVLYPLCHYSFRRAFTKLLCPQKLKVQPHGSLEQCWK
Chain of Histamine H1 receptor (Rattus norvegicus, UniProt P31390) (P31390 whole entry): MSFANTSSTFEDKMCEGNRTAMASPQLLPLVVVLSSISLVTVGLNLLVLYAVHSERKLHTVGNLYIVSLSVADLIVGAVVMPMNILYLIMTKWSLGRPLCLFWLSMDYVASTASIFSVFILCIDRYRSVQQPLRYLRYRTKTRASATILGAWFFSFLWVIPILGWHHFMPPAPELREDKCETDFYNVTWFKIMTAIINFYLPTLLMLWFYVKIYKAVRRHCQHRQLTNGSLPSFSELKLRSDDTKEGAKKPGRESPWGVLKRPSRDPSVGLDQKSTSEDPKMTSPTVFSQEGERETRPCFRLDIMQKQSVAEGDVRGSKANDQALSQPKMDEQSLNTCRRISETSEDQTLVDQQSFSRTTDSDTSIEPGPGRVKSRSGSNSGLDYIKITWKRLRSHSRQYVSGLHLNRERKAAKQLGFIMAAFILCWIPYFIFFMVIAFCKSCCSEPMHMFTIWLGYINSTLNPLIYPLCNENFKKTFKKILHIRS
Chain of Histamine H3 receptor (Mus musculus, UniProt P58406) (P58406 whole entry): as the sequence (Q9QYN8 whole entry) above, with T15A, A286T, A290G, R387H, I389V counted along it

Ki (Histamine H4 receptor [1]) [nM] | Ki (Histamine H1 receptor [8]) [nM] | IC50 (Histamine H4 receptor [9]) [nM] | Ki (Histamine H4 receptor [9]) [nM] | Structure (SMILES) | also measured
676 | – | – | – | CC(=O)c1cccc(-c2cccc3c(N4CCN(C)CC4)nc(N)nc23)c1 | –
16 | 10500 | 106 | 7 | Nc1nc(N2CCNCC2)c2ccc(-c3ccco3)cc2n1 | Ki (Histamine H4 receptor [2]): 23 nM; remaining at 1 h [3]: 96%; remaining at 1 h [4]: 80%; remaining at 1 h [5]: 83%; bioavailability [6]: 47%; half-life [7]: 412 min; Ki (Histamine H1 receptor [10]): 3600 nM; Ki (Histamine H3 receptor [11]): 2560 nM; Ki (Histamine H4 receptor [12]): 174 nM; Ki (Histamine H3 receptor [13]): 1070 nM; T1/2 (Histamine H4 receptor [14]): 4.1 min
15 | – | – | – | CC(=O)c1cccc(-c2ccc3c(N4CCN(C)CC4)nc(N)nc3c2)c1 | –
4 | 2800 | 46 | 3 | CN1CCN(c2nc(N)nc3cc(-c4ccsc4)ccc23)CC1 | Ki (Histamine H3 receptor [15]): 63 nM; Activity [16]: 74%
5 | 6420 | 83 | 5 | CN1CCN(c2nc(N)nc3cc(-c4ccco4)ccc23)CC1 | Ki (Histamine H3 receptor [15]): 98 nM; Activity [16]: 51%
6 | – | – | – | CN1CCN(c2nc3cc(Cl)c(Cl)cc3[nH]c2=O)CC1 | –

The remaining lines, values behind:

Structure (SMILES) | Ki (Histamine H4 receptor [1]) [nM] | Ki (Histamine H1 receptor [8]) [nM] | IC50 (Histamine H4 receptor [9]) [nM] | Ki (Histamine H4 receptor [9]) [nM] | also measured
Nc1nc2c(c(N3CCNCC3)n1)CCC1=C2[C@H]2CCCC[C@H]2O1 | 6 | – | – | – | –
CN1CCN(c2ncnc3ccccc23)CC1 | 328 | – | – | – | –
Cc1ccc2nc(N)nc(N3CCN(C)CC3)c2c1 | 649 | – | – | – | –
CN1CCN(c2nc(N)nc3ccccc23)CC1 | 32 | – | – | – | –
CN1CCN(c2nc(N)nc3cc(-c4ccoc4)ccc23)CC1 | – | 7370 | 47 | 4 | Ki (Histamine H3 receptor [15]): 188 nM; Activity [16]: 54%
CN1CCN(c2ccnc(N)n2)CC1 | 31 | – | – | – | –
CN1CCN(C(=O)c2nc3ccc(Cl)cc3[nH]2)CC1 | – | – | – | – | T1/2 (Histamine H4 receptor [14]): 25.6 min
